Test results: ChEMBL document CHEMBL1128703, “Chromophore-modified antitumor anthracenediones: synthesis, DNA binding, and cytotoxic activity of 1,4-bis[(aminoalkyl)amino]benzo[g]-phthalazine-5,10-diones” (J Med Chem, 1995)

How the values were obtained:
[1] = system: LoVo; test: (§1) Inhibitory activity against human colon adenocarcinoma cell line LoVo/Dx.; format: functional, cell-based
Procedure, shortened: (§2)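 LoVo and doxorubicin-resistant LoVo/Dx grown in Ham's F12 with 10% FCS, glutamine, BME vitamins, HEPES, pen/strep; 37 °C, CO2, mycoplasma-checked by DAPI. Seeded 2.5 × 10^4 cells/mL, preincubated 24 h, then drug exposure 144 h. MTT read-out at 570 nm; IC50 (μg/mL) as concentration inhibiting growth by 50%, at least three runs averaged.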

[2] = system: LoVo; test: Inhibitory activity against human colon adenocarcinoma cell line LoVo.; format: functional, cell-based; procedure, shortened: as §2
[3] = (§3) Resistance index as the ratio of IC50 value against LoVo/Dx to that of LoVo cell lines.; format: functional
Procedure, shortened: (§4)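 LoVo and LoVo/Dx, each seeded 2.5 × 10^4 cells/mL, preincubated 24 h, exposed to drug 144 h; MTT formazan read at 570 nm. Resistance index = IC50 in LoVo/Dx divided by IC50 in LoVo.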

[4] = system: A-375; test: Inhibitory activity against human tumor cell line […] melanoma.; format: functional, cell-based
Procedure, shortened: (§5)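 Fibrosarcoma HT-1080, colon HT-29, breast MCF-7 and melanoma A-375 adapted to complete RPMI 1640; seeded 2.5 × 10^4 cells/mL, preincubated 24 h, exposed to drug 144 h. MTT assay, formazan dissolved in DMSO, absorbance per well read; IC50 (M) taken as concentration giving 50% growth inhibition.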

[5] = system: HT-29; test: Inhibitory activity against human tumor cell line HT-29.; format: functional, cell-based; procedure, shortened: as §5
[6] = system: MCF7; test: Inhibitory activity against human tumor cell line MCF-7 breast adenocarcinoma.; format: functional, cell-based; procedure, shortened: as §5
[7] = system: HT-1080; test: Inhibitory activity against human tumor cell line HT1080.; format: functional, cell-based; procedure, shortened: as §5
[8] = target: Nucleic Acid; test: Ki value was measured for the binding of compound to DNA in ETN.; format: nucleic-acid assay, Bos taurus
Procedure, shortened: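 UV-vis titration: DNA added to ligand at fixed concentration in 10 mM Tris, 2 mM EDTA, NaCl to ionic strength 0.15 M, pH 7.0, 25 °C. Bound/free ligand from absorbance at wavelength of largest change (isosbestic points present); intrinsic constant and site size fitted by least squares to the neighbour-exclusion equation.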

[9] = system: Nucleic Acid; test: dichroism data for visible band in the compound to DNA in ETN.; format: nucleic-acid assay; settings: Bos taurus
Procedure, shortened: (§6)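 Dichroism in Tris-EDTA-NaCl buffer, ionic strength 0.1, pH 7.0, 25 °C. CD given as Δε from ellipticity, path length and molar concentration. Linear dichroism with DNA oriented in rotating quartz cell at 600-800 rpm, four accumulations; ligand orientation angle derived from ligand/DNA reduced LD ratio, taking bases at 90°.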

[10] = system: LoVo; test: as §3; format: functional, Homo sapiens; procedure, shortened: as §4
[11] = system: HT-29; test: as §1; format: functional, cell-based; settings: in the assay text read “HT-29” for “LoVo/Dx”
[12] = system: HT-1080; test: inhibit the cellular growth by 50% was determined against human tumor cell line HT1080.; format: functional, cell-based; procedure, shortened: as §5
[13] = system: Nucleic Acid; test: dichroism data for visible band in the compound to calf thymus DNA in ETN.; format: nucleic-acid assay; settings: Bos taurus; procedure, shortened: as §6
[14] = system: HT-29; test: Inhibitory activity against human tumor cell line HT-29; format: functional, cell-based; procedure, shortened: as §5
[15] = system: HT-1080; test: Inhibitory activity against human tumor cell line HT1080; format: functional, cell-based; procedure, shortened: as §5

| SMILES | IC50 [1] | IC50 [2] | RI [3] | further results |
| --- | --- | --- | --- | --- |
| OCCCNc1nnc(NCCCO)c2cc3ccccc3cc12 | 36 µM | > 9.6 µM | >3.7 | – |
| OCCNCCNc1nnc(NCCNCCO)c2cc3ccccc3cc12 | > 260 µM | > 8.1 µM | – | – |
| COc1cccc2c1C(=O)c1c(O)c3c(c(O)c1C2=O)C[C@@](O)(C(=O)CO)C[C@@H]3O[C@H]1C[C@H](N)[C@H](O)[C@H](C)O1 [DOXORUBICIN] | 6 µM | 0.043 µM | 139.5 | – |
| O=C1c2c(O)ccc(O)c2C(=O)c2c(NCCNCCO)ccc(NCCNCCO)c21 [MITOXANTRONE] | 0.53 µM | 0.0097 µM | 54.6 | IC50 [4]: 0.026 µM; IC50 [5]: 0.017 µM; IC50 [6]: 0.02 µM; IC50 [7]: 0.066 µM |
| Cl.O=C1c2ccccc2C(=O)c2c(NCCCO)nnc(NCCCO)c21 | < 2 µM | 0.076 µM | <26 | – |
| Cl.O=C1c2ccccc2C(=O)c2c(NCCNCCO)nnc(NCCNCCO)c21 | 39 µM | 2.7 µM | – | Ki [8]: 47000 M⁻¹; LD [9]: -0.13; IC50 [5]: 0.41 µM; IC50 [6]: 0.72 µM; RI [10]: 14.4; IC50 [7]: 1.3 µM |
| O=C1c2ccccc2C(=O)c2c(NCCNCCO)ccc(NCCNCCO)c21 [AMETANTRONE] | 92 µM | 0.58 µM | – | Ki [8]: 340000 M⁻¹; LD [9]: -0.13; RI [10]: 158.6 |
| CN(C)CCNc1nnc(N)c2c1C(=O)c1ccccc1C2=O | – | – | – | IC50 [11]: 0.0065 µM; IC50 [12]: 0.034 µM |
| Cl.Nc1nnc(NCCNCCO)c2c1C(=O)c1ccccc1C2=O | – | – | – | IC50 [4]: 0.00047 µM; Ki [8]: 45000 M⁻¹; LD [13]: -0.13; IC50 [14]: 0.0052 µM; IC50 [15]: 0.0083 µM; IC50 [6]: 0.047 µM |

Continued by falling IC50 [1], values first:

| IC50 [1] | IC50 [2] | SMILES | RI [3] | further results |
| --- | --- | --- | --- | --- |
| 1.7 µM | 0.18 µM | CCN(CC)CCNc1nnc(NCCN(CC)CC)c2c1C(=O)c1ccccc1C2=O | 9.4 | – |
| 1.3 µM | 1.4 µM | O=C1c2ccccc2C(=O)c2c(NCc3ccccc3)nnc(NCc3ccccc3)c21 | 0.9 | – |
| 1.2 µM | 0.26 µM | O=C1c2ccccc2C(=O)c2c(NCCN3CCCCC3)nnc(NCCN3CCCCC3)c21 | 4.6 | – |
| 1 µM | 0.049 µM | CN(C)CCCNc1nnc(NCCCN(C)C)c2c1C(=O)c1ccccc1C2=O | 20.4 | – |
| 0.44 µM | 0.073 µM | CN(C)CCNc1nnc(NCCN(C)C)c2c1C(=O)c1ccccc1C2=O.Cl | 6 | IC50 [4]: 0.033 µM; IC50 [5]: 0.0094 µM; IC50 [6]: 0.00095 µM; IC50 [7]: 0.046 µM |
